Data taken from ChEMBL document CHEMBL1156678, “A new class of analgesic agents toward prostacyclin receptor inhibition: synthesis, biological studies and QSAR analysis of 1-hydroxyl-2-substituted phenyl-4,4,5,5-tetramethylimidazolines” (Eur J Med Chem, 2008).

What was measured:
Mus musculus [1] = experiment: Analgesic activity in ICR mouse assessed as pain threshold variation at 0.013 mmol/kg, ip after 150 mins by tail flick test relative to control; assay type: functional
In short: (§1)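 Male ICR mice (25 ± 2 g), kept on a 12/12 h light/dark cycle at 21 ± 2 °C for one day before use. Each received a single i.p. injection in 0.2 ml saline + 0.01 ml DMSO + 0.02 ml Tween-80. Vehicle-only mice served as controls. Basal tail-flick threshold was measured four times (BPT). Thresholds were then read every 30 min for 150 min. PTV = (post-dose threshold − BPT)/BPT. n = 10, x ± SD.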

Mus musculus [2] = experiment: Analgesic activity in ICR mouse assessed as pain threshold variation at 0.0013 mmol/kg, ip after 30 mins by tail flick test relative to control; assay type: functional; in short: as §1
Mus musculus [3] = experiment: Analgesic activity in ICR mouse assessed as pain threshold variation at 0.0013 mmol/kg, ip after 60 mins by tail flick test relative to control; assay type: functional; in short: as §1
Mus musculus [4] = experiment: Analgesic activity in ICR mouse assessed as pain threshold variation at 0.0013 mmol/kg, ip after 90 mins by tail flick test relative to control; assay type: functional; in short: as §1
Mus musculus [5] = experiment: Analgesic activity in ICR mouse assessed as pain threshold variation at 0.0013 mmol/kg, ip after 120 mins by tail flick test relative to control; assay type: functional; in short: as §1
Mus musculus [6] = experiment: Analgesic activity in ICR mouse assessed as pain threshold variation at 0.0013 mmol/kg, ip after 150 mins by tail flick test relative to control; assay type: functional; in short: as §1
Mus musculus [7] = experiment: Thrombotic toxicity in ICR mouse assessed as tail bleeding time at 1.3 mmol/kg, ip after 60 mins; assay type: organism-based; conditions: in vivo, 1 h
In short: (§2)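 Male ICR mice (25 ± 2 g) were kept one day on a 12/12 h light/dark cycle at 21 ± 2 °C. Each received a single i.p. dose of 1.30 mmol/kg in saline/DMSO/Tween-80 (0.2/0.01/0.02 ml), or the solvent only. The restrained mouse had 1 mm cut from the tail before dosing and at 5, 15, 30 and 60 min. Bleeding time (s) is reported as mean ± SD.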

[8] = Cardiovascular toxicity in rat aorta assessed as inhibition of noradrenaline-induced vasoconstriction at 5 mM relative to control; assay type: tissue-based; conditions: isolated rat aorta
In short: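 Rat aortic strips were contracted with noradrenaline, washed, stabilized for 30 min, and contracted again. At peak contraction, compound was added (final 5 × 10^-3 M) or vehicle alone. The relaxant response was recorded as percentage inhibition of the contraction.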

Mus musculus [9] = experiment: Analgesic activity in ICR mouse assessed as pain threshold variation at 0.013 mmol/kg, ip after 30 mins by tail flick test relative to control; assay type: functional; in short: as §1
Mus musculus [10] = experiment: Analgesic activity in ICR mouse assessed as pain threshold variation at 0.013 mmol/kg, ip after 60 mins by tail flick test relative to control; assay type: functional; in short: as §1
Mus musculus [11] = experiment: Analgesic activity in ICR mouse assessed as pain threshold variation at 0.013 mmol/kg, ip after 90 mins by tail flick test relative to control; assay type: functional; in short: as §1
Mus musculus [12] = experiment: Analgesic activity in ICR mouse assessed as pain threshold variation at 0.013 mmol/kg, ip after 120 mins by tail flick test relative to control; assay type: functional; in short: as §1
Mus musculus [13] = experiment: Analgesic activity in ICR mouse assessed as pain threshold variation at 0.13 mmol/kg, ip after 30 mins by tail flick test relative to control; assay type: functional; in short: as §1
Mus musculus [14] = experiment: Analgesic activity in ICR mouse assessed as pain threshold variation at 0.13 mmol/kg, ip after 60 mins by tail flick test relative to control; assay type: functional; in short: as §1
Mus musculus [15] = experiment: Analgesic activity in ICR mouse assessed as pain threshold variation at 0.13 mmol/kg, ip after 90 mins by tail flick test relative to control; assay type: functional; in short: as §1
Mus musculus [16] = experiment: Analgesic activity in ICR mouse assessed as pain threshold variation at 0.13 mmol/kg, ip after 120 mins by tail flick test; assay type: functional; in short: as §1
Mus musculus [17] = experiment: Analgesic activity in ICR mouse assessed as pain threshold variation at 0.13 mmol/kg, ip after 150 mins by tail flick test; assay type: functional; in short: as §1
Mus musculus [18] = experiment: Thrombotic toxicity in ICR mouse assessed as tail bleeding time at 1.3 mmol/kg, ip after 5 mins; assay type: organism-based; conditions: in vivo; in short: as §2
Mus musculus [19] = experiment: Thrombotic toxicity in ICR mouse assessed as tail bleeding time at 1.3 mmol/kg, ip after 15 mins; assay type: organism-based; conditions: in vivo, 0.25 h; in short: as §2
Mus musculus [20] = experiment: Thrombotic toxicity in ICR mouse assessed as tail bleeding time at 1.3 mmol/kg, ip after 30 mins; assay type: organism-based; conditions: in vivo, 0.5 h; in short: as §2

Row | SMILES | Activity (Mus musculus [1]) | Activity (Mus musculus [2]) | Activity (Mus musculus [3]) | Activity (Mus musculus [4]) | Activity (Mus musculus [5]) | Activity (Mus musculus [6]) | Activity (Mus musculus [7]) | inhibition at 5000 µM [8] | Activity (Mus musculus [9]) | Activity (Mus musculus [10]) | Activity (Mus musculus [11]) | Activity (Mus musculus [12]) | Activity (Mus musculus [13]) | Activity (Mus musculus [14]) | Activity (Mus musculus [15]) | Activity (Mus musculus [16]) | Activity (Mus musculus [17]) | Activity (Mus musculus [18]) | Activity (Mus musculus [19]) | Activity (Mus musculus [20])
1 | CC1(C)N=C(c2ccccc2F)N(O)C1(C)C | 69.89% | 27.64% | 36.02% | 36.96% | 37.8% | 47.03% | 119 s | 22.7% | 45.44% | 53.11% | 54% | 56.97% | 66.15% | 72.72% | 73.25% | 75.97% | 90.94% | 117 s | 117 s | 119 s
2 | CC1(C)N=C(c2ccc(Br)cc2)N(O)C1(C)C | 47.7% | 11.32% | 43.9% | 34.49% | 31.87% | 26.57% | 120 s | 18.4% | 19.33% | 68.89% | 53.75% | 52.98% | 29.02% | 89.78% | 75.18% | 75.77% | 70.19% | 118 s | 119 s | 118 s
3 | CC1(C)N=C(c2ccc(Cl)cc2)N(O)C1(C)C | 62.76% | 24.97% | 30.02% | 32.13% | 31.55% | 42.74% | 119 s | 23.8% | 39.87% | 47.25% | 50.88% | 50% | 63.85% | 70.21% | 75.61% | 74.74% | 88.42% | 117 s | 119 s | 117 s
